Consider seven compounds from BindingDB's records for doi:10.1021/np070447m (2008).

Structures are written as SMILES.

Assay [1] deals with T1, Ephrin type-B receptor 4 (Homo sapiens, UniProt P54760).
T1 sequence (P54760 whole entry): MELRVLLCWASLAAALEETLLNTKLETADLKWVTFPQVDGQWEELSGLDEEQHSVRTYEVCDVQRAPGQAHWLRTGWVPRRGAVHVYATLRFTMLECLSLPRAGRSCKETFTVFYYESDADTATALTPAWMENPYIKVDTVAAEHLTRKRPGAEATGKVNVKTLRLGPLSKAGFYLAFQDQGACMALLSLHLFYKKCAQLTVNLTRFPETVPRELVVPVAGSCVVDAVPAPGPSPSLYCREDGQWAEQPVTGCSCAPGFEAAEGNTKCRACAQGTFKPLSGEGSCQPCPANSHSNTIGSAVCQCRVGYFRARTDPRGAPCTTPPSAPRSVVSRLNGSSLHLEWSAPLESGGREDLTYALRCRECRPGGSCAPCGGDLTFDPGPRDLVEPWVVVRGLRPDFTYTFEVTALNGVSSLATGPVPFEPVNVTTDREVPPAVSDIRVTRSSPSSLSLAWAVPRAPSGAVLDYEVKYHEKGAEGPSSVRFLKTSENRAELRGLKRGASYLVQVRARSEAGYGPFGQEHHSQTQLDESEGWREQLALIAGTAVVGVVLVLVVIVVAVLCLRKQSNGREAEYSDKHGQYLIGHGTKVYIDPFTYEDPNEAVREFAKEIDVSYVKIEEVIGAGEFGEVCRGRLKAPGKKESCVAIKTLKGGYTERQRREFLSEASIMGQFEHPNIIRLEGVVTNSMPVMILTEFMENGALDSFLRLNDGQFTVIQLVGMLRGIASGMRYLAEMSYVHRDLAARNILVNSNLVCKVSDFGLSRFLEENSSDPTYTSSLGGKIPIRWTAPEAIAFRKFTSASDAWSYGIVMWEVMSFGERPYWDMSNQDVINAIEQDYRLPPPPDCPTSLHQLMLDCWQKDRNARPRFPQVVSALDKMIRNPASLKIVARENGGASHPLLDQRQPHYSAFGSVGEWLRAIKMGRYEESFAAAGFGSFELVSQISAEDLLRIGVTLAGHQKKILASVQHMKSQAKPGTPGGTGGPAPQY
Put plainly: Inhibition of recombinant EPHB4. The essentials:
(§1)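 Purified recombinant kinase, 50 µL reaction. 1 µM [γ-33P]-ATP with substrate; compound added in 10% DMSO. Tested over several concentrations; IC50 in g/mL.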

Assay [2] deals with RAC-alpha serine/threonine-protein kinase (Homo sapiens, UniProt P31749). The assay is described as follows: Inhibition of recombinant AKT1. The essentials: as §1
Chain of RAC-alpha serine/threonine-protein kinase (P31749 whole entry): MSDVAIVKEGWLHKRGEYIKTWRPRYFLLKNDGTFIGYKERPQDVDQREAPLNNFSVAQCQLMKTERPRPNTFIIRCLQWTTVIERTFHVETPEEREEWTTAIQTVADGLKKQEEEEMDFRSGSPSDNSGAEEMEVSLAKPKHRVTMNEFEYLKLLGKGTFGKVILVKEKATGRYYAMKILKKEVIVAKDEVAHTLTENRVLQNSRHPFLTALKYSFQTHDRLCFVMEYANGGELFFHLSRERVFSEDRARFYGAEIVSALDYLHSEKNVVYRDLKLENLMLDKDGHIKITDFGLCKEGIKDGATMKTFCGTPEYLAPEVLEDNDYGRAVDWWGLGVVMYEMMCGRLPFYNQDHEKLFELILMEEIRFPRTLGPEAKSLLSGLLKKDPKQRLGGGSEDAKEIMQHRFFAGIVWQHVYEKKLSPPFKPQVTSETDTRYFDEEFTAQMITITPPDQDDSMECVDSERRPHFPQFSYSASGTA
Assay [3] addresses Platelet-derived growth factor receptor beta (Homo sapiens, UniProt P09619). The assay is described as follows: Inhibition of recombinant PDGFRbeta.
Assay [4] addresses T2, NUAK family SNF1-like kinase 1 (Homo sapiens, UniProt O60285).
T2 sequence (O60285 whole entry): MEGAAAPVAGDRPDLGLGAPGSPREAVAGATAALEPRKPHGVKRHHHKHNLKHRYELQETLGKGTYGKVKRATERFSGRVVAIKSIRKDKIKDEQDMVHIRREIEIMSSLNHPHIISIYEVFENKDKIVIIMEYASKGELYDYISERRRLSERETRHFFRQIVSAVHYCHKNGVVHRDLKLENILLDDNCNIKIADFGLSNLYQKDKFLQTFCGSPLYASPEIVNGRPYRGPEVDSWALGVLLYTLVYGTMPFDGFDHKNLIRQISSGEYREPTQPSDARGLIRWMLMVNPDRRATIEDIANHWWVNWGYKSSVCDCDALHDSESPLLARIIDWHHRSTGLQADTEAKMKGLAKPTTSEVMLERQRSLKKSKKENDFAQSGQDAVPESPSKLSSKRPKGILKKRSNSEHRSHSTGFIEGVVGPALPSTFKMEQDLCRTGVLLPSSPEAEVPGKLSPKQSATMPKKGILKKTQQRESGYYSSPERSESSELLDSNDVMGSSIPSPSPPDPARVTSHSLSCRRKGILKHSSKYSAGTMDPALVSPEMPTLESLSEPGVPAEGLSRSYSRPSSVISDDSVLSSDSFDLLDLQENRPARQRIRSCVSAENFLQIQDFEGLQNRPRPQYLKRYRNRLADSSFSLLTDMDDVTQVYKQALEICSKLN
Put plainly: Inhibition of recombinant ARK5.

The target of assay [5] is T3, Aurora kinase A (Homo sapiens, UniProt O14965).
T3 sequence (O14965 whole entry): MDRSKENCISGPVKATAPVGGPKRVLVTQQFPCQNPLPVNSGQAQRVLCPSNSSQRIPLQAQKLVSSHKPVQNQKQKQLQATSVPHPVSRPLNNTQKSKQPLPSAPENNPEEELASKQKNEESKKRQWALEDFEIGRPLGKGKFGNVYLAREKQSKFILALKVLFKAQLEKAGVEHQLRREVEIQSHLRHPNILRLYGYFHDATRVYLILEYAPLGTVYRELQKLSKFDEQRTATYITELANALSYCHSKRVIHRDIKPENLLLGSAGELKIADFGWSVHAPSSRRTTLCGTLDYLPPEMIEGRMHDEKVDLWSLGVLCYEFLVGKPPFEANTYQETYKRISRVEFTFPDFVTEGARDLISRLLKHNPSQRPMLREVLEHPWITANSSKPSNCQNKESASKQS
The assay is described as follows: Inhibition of recombinant Aurora A. The essentials: as §1

In assay [6] the target is T4, Serine/threonine-protein kinase PLK4 (Homo sapiens, UniProt O00444).
T4 sequence (O00444 whole entry): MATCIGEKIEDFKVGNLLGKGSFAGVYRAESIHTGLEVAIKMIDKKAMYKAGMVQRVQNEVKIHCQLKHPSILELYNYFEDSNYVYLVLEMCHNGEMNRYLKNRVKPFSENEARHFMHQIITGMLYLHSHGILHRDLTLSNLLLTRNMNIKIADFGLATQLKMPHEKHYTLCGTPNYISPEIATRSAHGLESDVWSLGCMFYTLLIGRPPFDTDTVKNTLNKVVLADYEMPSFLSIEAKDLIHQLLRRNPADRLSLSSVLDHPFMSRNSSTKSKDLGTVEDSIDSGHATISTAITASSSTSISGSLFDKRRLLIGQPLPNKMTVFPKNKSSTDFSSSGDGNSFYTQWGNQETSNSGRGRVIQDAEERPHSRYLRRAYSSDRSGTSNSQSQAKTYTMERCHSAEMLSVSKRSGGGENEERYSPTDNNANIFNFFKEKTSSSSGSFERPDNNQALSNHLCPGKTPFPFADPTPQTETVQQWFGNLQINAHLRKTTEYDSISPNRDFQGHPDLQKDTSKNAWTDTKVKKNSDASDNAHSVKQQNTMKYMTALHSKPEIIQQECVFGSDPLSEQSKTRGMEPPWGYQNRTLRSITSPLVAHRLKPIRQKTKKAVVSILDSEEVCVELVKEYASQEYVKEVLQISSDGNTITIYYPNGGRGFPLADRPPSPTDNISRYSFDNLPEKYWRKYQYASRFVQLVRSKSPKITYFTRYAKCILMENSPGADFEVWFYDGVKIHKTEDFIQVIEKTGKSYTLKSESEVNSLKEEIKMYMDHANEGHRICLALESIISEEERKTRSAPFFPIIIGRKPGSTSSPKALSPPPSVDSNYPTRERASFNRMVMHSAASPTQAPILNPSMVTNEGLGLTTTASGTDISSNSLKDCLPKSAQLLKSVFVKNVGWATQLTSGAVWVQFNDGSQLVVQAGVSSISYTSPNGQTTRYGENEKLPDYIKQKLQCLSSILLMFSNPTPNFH
The assay is described as follows: Inhibition of recombinant SAK.

Assay [7] concerns the target Cyclin-dependent kinase 2 (Homo sapiens, UniProt P24941). The assay is described as follows: Inhibition of recombinant CDK2/CycA. The essentials: as §1
Assay [8] concerns the target T5, Receptor-type tyrosine-protein kinase FLT3 (Homo sapiens, UniProt P36888).
T5 sequence (P36888 whole entry): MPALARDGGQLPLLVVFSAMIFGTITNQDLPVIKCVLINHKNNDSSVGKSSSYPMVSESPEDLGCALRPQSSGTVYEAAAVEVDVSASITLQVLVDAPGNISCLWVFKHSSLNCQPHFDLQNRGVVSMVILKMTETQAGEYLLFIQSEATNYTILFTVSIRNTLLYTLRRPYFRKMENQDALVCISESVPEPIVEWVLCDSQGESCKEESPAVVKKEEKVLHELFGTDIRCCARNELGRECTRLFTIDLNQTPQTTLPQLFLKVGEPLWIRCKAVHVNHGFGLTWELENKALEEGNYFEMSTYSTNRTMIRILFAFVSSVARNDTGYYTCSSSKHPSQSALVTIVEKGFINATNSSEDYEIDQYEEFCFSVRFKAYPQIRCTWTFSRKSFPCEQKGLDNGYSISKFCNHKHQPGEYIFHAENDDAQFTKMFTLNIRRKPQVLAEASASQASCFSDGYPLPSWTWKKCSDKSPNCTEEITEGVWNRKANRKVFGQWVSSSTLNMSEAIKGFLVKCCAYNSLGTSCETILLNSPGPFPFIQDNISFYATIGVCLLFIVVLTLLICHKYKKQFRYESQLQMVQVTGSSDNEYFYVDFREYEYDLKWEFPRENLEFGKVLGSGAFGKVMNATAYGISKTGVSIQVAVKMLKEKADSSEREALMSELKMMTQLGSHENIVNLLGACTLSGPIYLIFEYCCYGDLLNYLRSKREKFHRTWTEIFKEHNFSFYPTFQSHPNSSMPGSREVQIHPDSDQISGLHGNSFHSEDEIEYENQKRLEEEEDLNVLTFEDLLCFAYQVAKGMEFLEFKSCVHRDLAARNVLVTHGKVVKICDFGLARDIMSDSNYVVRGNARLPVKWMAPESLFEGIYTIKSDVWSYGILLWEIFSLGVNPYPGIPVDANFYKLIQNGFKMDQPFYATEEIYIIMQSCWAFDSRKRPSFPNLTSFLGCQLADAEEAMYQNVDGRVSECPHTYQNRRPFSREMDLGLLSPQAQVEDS
Put plainly: Inhibition of recombinant FLT3. The essentials:
as §1

In assay [9] the target is Vascular endothelial growth factor receptor 2 (Homo sapiens, UniProt P35968). The assay is described as follows: Inhibition of recombinant VEGFR2. The essentials:
as §1

Assay [10] has as its target Aurora kinase B (Homo sapiens, UniProt Q96GD4). Put plainly: Inhibition of recombinant Aurora B. The essentials: as §1
The target in assay [11] is Serine/threonine-protein kinase B-raf (Homo sapiens, UniProt P15056, V600E). Put plainly: Inhibition of recombinant B-RAF-V600E mutant. The essentials: as §1
Assay [12] has as its target Receptor tyrosine-protein kinase erbB-2 (Homo sapiens, UniProt P04626). The assay is described as follows: Inhibition of recombinant ERBB2.
In assay [13] the target is Serine/threonine-protein kinase PLK1 (Homo sapiens, UniProt P53350). The assay is described as follows: Inhibition of recombinant PLK1.
Chain of Serine/threonine-protein kinase PLK1 (P53350 whole entry): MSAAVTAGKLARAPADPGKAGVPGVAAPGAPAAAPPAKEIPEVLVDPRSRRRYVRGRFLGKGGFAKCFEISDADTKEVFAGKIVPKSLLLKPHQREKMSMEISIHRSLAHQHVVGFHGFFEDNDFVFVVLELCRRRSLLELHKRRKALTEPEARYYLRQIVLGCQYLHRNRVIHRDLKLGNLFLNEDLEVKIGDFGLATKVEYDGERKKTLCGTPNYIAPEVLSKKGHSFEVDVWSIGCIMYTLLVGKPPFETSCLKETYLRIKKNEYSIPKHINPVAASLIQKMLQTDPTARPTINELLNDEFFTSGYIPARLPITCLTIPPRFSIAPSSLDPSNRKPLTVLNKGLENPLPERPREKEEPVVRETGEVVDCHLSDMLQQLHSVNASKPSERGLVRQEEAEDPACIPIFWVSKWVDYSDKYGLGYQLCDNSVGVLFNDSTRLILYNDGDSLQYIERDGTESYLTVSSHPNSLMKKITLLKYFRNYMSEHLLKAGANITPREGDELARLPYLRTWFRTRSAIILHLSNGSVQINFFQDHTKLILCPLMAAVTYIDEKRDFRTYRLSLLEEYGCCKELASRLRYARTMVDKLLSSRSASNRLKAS
In assay [14] the target is Casein kinase II subunit alpha (Homo sapiens, UniProt P68400). The assay is described as follows: Inhibition of recombinant CK2alpha1. The essentials: as §1
Chain of Casein kinase II subunit alpha (P68400 whole entry): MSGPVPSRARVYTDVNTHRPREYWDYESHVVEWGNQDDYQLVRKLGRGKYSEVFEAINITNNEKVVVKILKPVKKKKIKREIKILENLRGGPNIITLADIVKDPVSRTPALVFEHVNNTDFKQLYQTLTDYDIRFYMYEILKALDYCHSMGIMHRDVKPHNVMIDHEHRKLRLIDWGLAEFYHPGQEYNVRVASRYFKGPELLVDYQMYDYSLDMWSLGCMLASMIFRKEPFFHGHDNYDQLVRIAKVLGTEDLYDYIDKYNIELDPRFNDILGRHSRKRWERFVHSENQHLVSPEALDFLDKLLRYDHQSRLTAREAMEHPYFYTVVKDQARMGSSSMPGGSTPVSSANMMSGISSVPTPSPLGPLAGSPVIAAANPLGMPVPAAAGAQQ
Assay [15] deals with Insulin-like growth factor 1 receptor (Homo sapiens, UniProt P08069). Put plainly: Inhibition of recombinant IGF1R. The essentials: as §1
For assay [16], the target named is Vascular endothelial growth factor receptor 3 (Homo sapiens, UniProt P35916). The assay is described as follows: Inhibition of recombinant VEGFR3. The essentials: as §1
Assay [17] concerns the target Angiopoietin-1 receptor (Homo sapiens, UniProt Q02763). Put plainly: Inhibition of recombinant TIE2.
Assay [18] concerns the target Focal adhesion kinase 1 (Homo sapiens, UniProt Q05397). Put plainly: Inhibition of recombinant FAK.
Assay [19] deals with Mitogen-activated protein kinase kinase kinase 8 (Homo sapiens, UniProt P41279). The assay is described as follows: Inhibition of recombinant COT.
The target of assay [20] is Cyclin-dependent kinase 4/G1/S-specific cyclin-D1 (Homo sapiens, UniProt P11802). The assay is described as follows: Inhibition of recombinant CDK4/CycD1.
Chain of Cyclin-dependent kinase 4/G1/S-specific cyclin-D1 (P11802 whole entry): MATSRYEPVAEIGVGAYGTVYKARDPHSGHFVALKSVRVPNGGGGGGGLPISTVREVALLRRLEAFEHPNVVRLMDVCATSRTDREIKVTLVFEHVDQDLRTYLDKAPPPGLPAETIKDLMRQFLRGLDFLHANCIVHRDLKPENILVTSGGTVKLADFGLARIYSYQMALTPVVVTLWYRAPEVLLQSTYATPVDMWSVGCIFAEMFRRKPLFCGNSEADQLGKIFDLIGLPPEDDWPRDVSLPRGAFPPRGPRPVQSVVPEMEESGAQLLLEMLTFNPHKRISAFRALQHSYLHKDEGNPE
Chain of Cyclin-dependent kinase 4/G1/S-specific cyclin-D1 (P24385 whole entry, further chain): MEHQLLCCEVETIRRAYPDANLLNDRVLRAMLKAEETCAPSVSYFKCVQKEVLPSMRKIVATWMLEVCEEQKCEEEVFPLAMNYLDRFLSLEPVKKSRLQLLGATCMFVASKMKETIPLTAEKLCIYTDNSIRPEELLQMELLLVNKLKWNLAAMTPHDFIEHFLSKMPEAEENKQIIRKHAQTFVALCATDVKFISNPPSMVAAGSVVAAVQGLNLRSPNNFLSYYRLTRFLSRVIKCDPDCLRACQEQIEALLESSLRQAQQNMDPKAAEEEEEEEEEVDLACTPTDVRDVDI

Chain of Receptor tyrosine-protein kinase erbB-2 (P04626 whole entry): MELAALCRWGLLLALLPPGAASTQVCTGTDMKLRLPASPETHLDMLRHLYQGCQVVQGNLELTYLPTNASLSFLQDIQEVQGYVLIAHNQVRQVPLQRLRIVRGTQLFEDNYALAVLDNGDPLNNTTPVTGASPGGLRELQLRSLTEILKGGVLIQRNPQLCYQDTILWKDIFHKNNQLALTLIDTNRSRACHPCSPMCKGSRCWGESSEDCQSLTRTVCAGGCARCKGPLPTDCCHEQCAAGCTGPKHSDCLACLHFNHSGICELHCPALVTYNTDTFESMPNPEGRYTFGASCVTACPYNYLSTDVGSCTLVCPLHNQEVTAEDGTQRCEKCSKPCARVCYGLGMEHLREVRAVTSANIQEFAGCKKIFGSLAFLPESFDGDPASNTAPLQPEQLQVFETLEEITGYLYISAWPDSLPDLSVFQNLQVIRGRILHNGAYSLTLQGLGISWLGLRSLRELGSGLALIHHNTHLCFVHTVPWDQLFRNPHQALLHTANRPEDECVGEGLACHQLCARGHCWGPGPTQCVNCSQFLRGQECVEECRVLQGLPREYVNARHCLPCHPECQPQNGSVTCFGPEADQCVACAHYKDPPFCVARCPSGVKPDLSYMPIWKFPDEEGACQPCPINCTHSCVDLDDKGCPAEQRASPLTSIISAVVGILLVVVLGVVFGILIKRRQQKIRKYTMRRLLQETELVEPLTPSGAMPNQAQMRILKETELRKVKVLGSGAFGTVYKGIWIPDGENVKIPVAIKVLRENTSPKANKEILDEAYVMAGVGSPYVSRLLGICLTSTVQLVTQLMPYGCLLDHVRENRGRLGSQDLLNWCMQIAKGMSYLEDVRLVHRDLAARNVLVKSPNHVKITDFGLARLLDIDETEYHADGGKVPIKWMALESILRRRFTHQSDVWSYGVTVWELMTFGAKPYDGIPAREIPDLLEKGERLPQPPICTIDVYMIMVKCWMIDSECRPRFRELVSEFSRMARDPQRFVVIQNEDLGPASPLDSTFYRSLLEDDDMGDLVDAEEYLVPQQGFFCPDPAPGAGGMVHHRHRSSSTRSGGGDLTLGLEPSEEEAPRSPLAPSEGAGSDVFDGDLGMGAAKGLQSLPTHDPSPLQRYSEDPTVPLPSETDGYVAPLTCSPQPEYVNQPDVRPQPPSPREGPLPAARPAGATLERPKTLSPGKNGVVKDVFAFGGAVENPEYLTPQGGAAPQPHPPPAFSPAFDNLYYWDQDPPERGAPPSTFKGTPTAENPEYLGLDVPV
Chain of Platelet-derived growth factor receptor beta (P09619 whole entry): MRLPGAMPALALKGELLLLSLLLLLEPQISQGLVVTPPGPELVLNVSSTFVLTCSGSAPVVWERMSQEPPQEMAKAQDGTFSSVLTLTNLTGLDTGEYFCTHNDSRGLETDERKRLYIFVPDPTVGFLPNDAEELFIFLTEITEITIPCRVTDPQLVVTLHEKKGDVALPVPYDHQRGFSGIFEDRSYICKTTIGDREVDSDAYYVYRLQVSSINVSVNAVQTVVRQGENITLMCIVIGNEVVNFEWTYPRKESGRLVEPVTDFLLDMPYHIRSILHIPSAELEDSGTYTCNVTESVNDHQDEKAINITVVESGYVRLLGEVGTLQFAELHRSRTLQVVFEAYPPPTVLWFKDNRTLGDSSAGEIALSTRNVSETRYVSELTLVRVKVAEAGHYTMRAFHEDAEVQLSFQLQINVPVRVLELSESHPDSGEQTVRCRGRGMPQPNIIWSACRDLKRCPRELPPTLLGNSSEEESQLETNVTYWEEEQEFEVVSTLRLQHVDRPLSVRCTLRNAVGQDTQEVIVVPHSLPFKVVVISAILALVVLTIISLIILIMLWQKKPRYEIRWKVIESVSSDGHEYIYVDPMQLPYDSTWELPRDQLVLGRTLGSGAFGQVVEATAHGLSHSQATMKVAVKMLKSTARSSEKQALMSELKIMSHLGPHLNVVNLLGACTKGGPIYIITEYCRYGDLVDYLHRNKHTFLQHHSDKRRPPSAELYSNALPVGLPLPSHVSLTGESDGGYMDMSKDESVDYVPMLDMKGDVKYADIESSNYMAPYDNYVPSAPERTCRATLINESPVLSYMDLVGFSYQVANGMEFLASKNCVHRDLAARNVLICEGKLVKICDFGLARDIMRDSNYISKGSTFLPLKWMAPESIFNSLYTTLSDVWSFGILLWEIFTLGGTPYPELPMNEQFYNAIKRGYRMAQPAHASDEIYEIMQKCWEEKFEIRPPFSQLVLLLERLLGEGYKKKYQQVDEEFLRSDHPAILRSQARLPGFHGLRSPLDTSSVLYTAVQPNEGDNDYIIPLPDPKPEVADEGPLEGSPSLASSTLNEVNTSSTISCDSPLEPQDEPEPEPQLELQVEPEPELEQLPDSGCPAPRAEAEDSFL
Chain of Aurora kinase B (Q96GD4 whole entry): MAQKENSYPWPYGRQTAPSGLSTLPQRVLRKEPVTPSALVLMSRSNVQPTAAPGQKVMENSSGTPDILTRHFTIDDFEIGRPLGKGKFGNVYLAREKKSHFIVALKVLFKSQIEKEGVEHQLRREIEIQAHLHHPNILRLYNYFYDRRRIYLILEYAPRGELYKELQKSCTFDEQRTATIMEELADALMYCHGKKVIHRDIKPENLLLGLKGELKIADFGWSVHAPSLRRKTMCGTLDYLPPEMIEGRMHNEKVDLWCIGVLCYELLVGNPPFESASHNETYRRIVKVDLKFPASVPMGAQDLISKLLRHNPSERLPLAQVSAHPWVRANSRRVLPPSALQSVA

As to `Cc1cc(O)cc2oc(=O)c3c(O)cc(O)cc3c12` [CHEBI:64983], the IC50 in assay [1] was over 38.7 µM; in [2], over 38.7 µM; in assay [3], 3.44 µM; in assay [4], 3.67 µM; in assay [5], 2.82 µM.
For the compound `Cc1cc(O)cc2oc(=O)c3c(O)cc(OS(=O)(=O)O)cc3c12` [Alternariol 5-O-Sulfate], the IC50 in assay [6] was 1.12 µM; in assay [2], over 29.5 µM; in [7] it was 2.48 µM; in [8], 0.975 µM; in assay [9] it was 2.06 µM; in assay [10], 0.65 µM. Further, the IC50 in assay [11] was found to be 2.18 µM; in assay [4], 2.21 µM; in [5], 1.15 µM.
On to `Cc1cc(O)c(O)cc1-c1cc(O)cc(O)c1C(=O)O` [Desmethylaltenusin], for which the IC50 in assay [12], in assay [2], in assay [7], in assay [13] and in assay [14] was over 36.2 µM throughout.
For the compound `O=C1C[C@H](O)[C@@H]2c3c(ccc(O)c31)-c1ccc(O)c3c1[C@@]2(O)CCC3=O` [Altertoxin I], the IC50 in [12] is over 28.3 µM; in assay [2], over 28.3 µM; in assay [7], over 28.3 µM; in assay [8], 1.87 µM; in [13] it was over 28.3 µM; in [14], over 28.3 µM. Further, the IC50 in assay [10] is 2.78 µM.
`COc1cc(O)c2c(=O)oc3c(O)c(O)cc(C)c3c2c1`: the IC50 in assay [6] was 2.87 µM; in assay [15], 3.15 µM; in [8], 1.83 µM; in assay [14] it was over 34.6 µM; in [9], 2.22 µM; in assay [16], 1.35 µM. The IC50 in [4] came to 1.21 µM.
On to `COc1cc(O)c(C(=O)O)c(C2=C(C)C[C@@H](O)C2=O)c1` [Alternarienonic Acid], for which the IC50 in [17], in assay [1], in assay [12], in [18], in assay [2] and in assay [7] was over 35.9 µM each time. For the same compound, the IC50 in assay [19], in assay [13], in assay [14], in assay [3] and in assay [20] was over 35.9 µM each time.
On to `COc1cc(O)c2c(=O)oc3cc(O)cc(C)c3c2c1`, for which the IC50 in assay [14] is over 36.7 µM.
